# Experimental data of several laboratories.
# Compare with care: the assays were run in different laboratories.
# Target: Bone morphogenetic protein receptor type-1A (BMPR1A, Homo sapiens, UniProt P36894)
SMILES,test,setting,remaining binding [%]
Cc1cnc(Nc2ccc(C(=O)N3CCC(N4CCCC4)CC3)cc2)nc1-c1cc2ccccc2s1,"binding, competition with immobilised ligand",1 µM,60
CN(C)c1ncc(F)c(-c2cnn3ncccc23)n1,binding,1 µM,100
O=C(O)[C@H]1[C@H](Cn2nnc3ccccc3c2=O)CC[C@@H]1C(=O)c1ccc(OCCC2CCOCC2)cc1,"binding, competition with immobilised ligand",1 µM,61
CNC(=O)[C@@H]1CC[C@@H](n2c(-c3ccc4cnccc4c3)nc3ccc(C(=O)NCc4cccc(C(N)=O)c4)cc32)C1,"binding, competition with immobilised ligand",1 µM,92
COc1cccc(CNC(=O)c2nc3scc(COCc4ccc(C(=O)O)cc4)c3c(=O)[nH]2)c1,"cell-free assay, competition with immobilised ligand",1 µM,100
N[C@@H]1CCN(c2nccc(-c3cnn4ncccc34)n2)C1,binding,1 µM,100
C[C@@H](c1ccc(-n2cnc3c(N)ncnc32)cc1)N1CCc2nn(C)c(Cc3ccccc3)c2C1=O,"binding, competition with immobilised ligand",0.1 µM,100
O=C(c1ccc(Nc2ncc(Cl)c(-c3ccc(Cl)s3)n2)cc1)N1CCC(N2CCCC2)CC1,"binding, competition with immobilised ligand",1 µM,59
c1cnn2ncc(-c3ccnc(N4CCC45COC5)n3)c2c1,binding,1 µM,88
c1cncc(-c2cccc(Nc3nccc(NC4CCCCC4)n3)c2)c1,"binding, competition with immobilised ligand",10 µM,73
Cc1cnn2ncc(-c3ccnc(N(C)C)n3)c2c1,binding,1 µM,100
FC(F)(F)c1ccc2c(c1)nc(-c1cccnc1)n2C1CC1,"cell-free assay, competition with immobilised ligand",1 µM,93
FC(F)(F)Oc1cccc(-c2cnc3ccc(-c4ccncc4)nn23)c1,"cell-free assay, competition with immobilised ligand",5 µM,81
O=C(c1ccc(Nc2ncc(Cl)c(-c3cc4ccccc4s3)n2)cc1)N1CCC(N2CCCC2)CC1,"binding, competition with immobilised ligand",1 µM,60
CN(c1ccnc(CNc2nc(Nc3ccc4c(c3)CC(=O)N4)ncc2C(F)(F)F)n1)S(C)(=O)=O,"binding, competition with immobilised ligand",1 µM,89
COc1ncc2cc3ccccc3nc2c1C#N,"binding, competition with immobilised ligand",5 µM,94
c1ccc(N2CCN(Cc3nc4ccccc4[nH]3)CC2)nc1,"binding, competition with immobilised ligand",1 µM,86
CN(C)c1nccc(-c2cnc3ncccn23)n1,binding,1 µM,100
C[C@@]1(Cc2ccc(C#N)cc2)C(=O)N(c2cc(Cl)cc(Cl)c2)c2ncc(C(=O)NC3(c4nc(C5CCC5)no4)CC3)n21,"binding, competition with immobilised ligand",1 µM,100
O=C(NCC1CCOCC1)c1n[nH]cc1NC(=O)c1c(F)cccc1F,"binding, competition with immobilised ligand",1 µM,89
